The results in this text go back to ChEMBL document CHEMBL4699454, “Mechanistic insights into the activation of ester prodrugs of 666-15” (Bioorg Med Chem Lett, 2020).

Data set [1] can be described thus: Aqueous solubility of the compound in distilled de-ionized water. Format: physicochemical.
A short description of data set [2]: Ratio of GI50 for human MDA-MB-231 cells to GI50 for human MDA-MB-468 cells assessed as cell growth inhibition measured after 72 hrs by MTT assay. In kind it is functional. On the technique in general: Tetrazolium dyes change colour on reduction, which living cells bring about.
Data set [3] is described as follows: Stability of the compound in DMSO. In kind it is physicochemical.
Another data set concerns MDA-MB-468. Description: Antiproliferative activity against human MDA-MB-468 cells assessed as inhibition of cell growth incubated for 72 hrs by MTT assay. In kind it is functional. Summed up:
(§1)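 MTT viability read-out after 72 h exposure of TNBC cells to increasing compound concentrations. GI50 = concentration giving 50% growth inhibition; mean ± SD from at least two independent experiments run in duplicate. Stocks of the ester prodrugs prepared in DMF, parent compound stocks in DMSO.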

A short description of data set [4]: Inhibition of CREB (unknown origin) expressed in HEK293T cells transfected with pCRE-RLuc assessed as inhibition of forskolin-induced CREB transcription activity by luciferase reporter gene assay. In kind it is cell-based. As to conditions: Homo sapiens, HEK-293T. Summed up: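 HEK293T cells transiently transfected with pCRE-RLuc (Renilla luciferase under CREB control), treated with graded compound concentrations, then stimulated with forskolin to raise CREB phosphorylation; luciferase signal read. IC50 = concentration halving reporter transcription; mean ± SD of at least two experiments in triplicate. Prodrug stocks in DMF, parent in DMSO.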

The test system of a further data set is MDA-MB-231. Briefly: Antiproliferative activity against human MDA-MB-231 cells assessed as inhibition of cell growth incubated for 72 hrs by MTT assay. In kind it is functional. Summed up:
as §1

A short description of data set [5]: Stability of the compound in DMEM at 200 uM incubated for 5 to 30 mins in presence of 10% FBS by HPLC analysis. As to conditions: time min 5-30. Summed up: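 Compound at 200 μM incubated in DMEM with 10% FBS at 37 °C; aliquots withdrawn at various time points and analysed by HPLC, peaks assigned by comparison with authentic reference samples.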

SMILES strings stand for the structures.

By solubility is commonly meant how much of the substance goes into solution per volume. Read a low solubility as a poorly soluble substance. Compound `Cl.NCCCOc1cc2ccccc2cc1C(=O)NCCOc1cc2ccccc2cc1C(=O)Nc1ccc(Cl)cc1O` came in with a solubility in data set [1] of under 0.5 mg/mL.
The term GI50 denotes the concentration giving 50% growth inhibition. The IC50 is the concentration at which inhibition is half-maximal. As to `NCCCOc1cc2ccccc2cc1C(=O)Oc1cc(Cl)ccc1NC(=O)c1cc2ccccc2cc1OCCN`, the “Ratio IC50” value in data set [2] came to 10. Also, the Stabilty entry in data set [3] is on record as “Unstable”. For the same compound, the values for the GI50 with MDA-MB-468 and in the data set on MDA-MB-231 were 45 nM and 540 nM, respectively. For the same compound, the IC50 in data set [4] came out at 260 nM.
For the compound `Cl.Cl.NCCCOc1cc2ccccc2cc1C(=O)Nc1ccc(Cl)cc1OC(=O)c1cc2ccccc2cc1OCCN`, the “Ratio IC50” value in data set [2] was 10. In data set [3], the Stabilty entry is “Unstable”. Besides, the concentration for 50% growth inhibition (GI50) in the data set with MDA-MB-468 worked out at 32 nM; in the data set on MDA-MB-231, 670 nM. Further, the IC50 in data set [4] was found to be 250 nM. Further, the Stability result in data set [5] is recorded as “Unstable”. Besides, in data set [1], the solubility is over 100 mg/mL.
